Test results from ChEMBL document CHEMBL1127338, “Synthesis and antifungal activity of 1,3,2-benzodithiazole S-oxides” (J Med Chem, 1994).
Converted amounts (≈) assume the structure as drawn.

Key:
[1] = tested on: Candida albicans; test: Antifungal activity against Candida albicans CCH442 strain; format: functional
Procedure, shortened: (§1)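 MIC determined by microtiter broth dilution in yeast nitrogen base with 0.05% glucose. Inoculum came from an overnight plate culture, at a final 5×10^4 cfu/mL. Plates were incubated at 35 °C for 24-48 h. MIC was taken as the lowest drug concentration completely inhibiting visible growth. 10231, 442 and 579A are clinical isolates; 38247 is a nonclinical amphotericin-resistant strain.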

[2] = tested on: Candida albicans; test: Antifungal activity against Candida albicans 579A strain; format: functional; procedure, shortened: as §1
[3] = tested on: Candida albicans; test: Antifungal activity against Candida albicans 10231 strain; format: functional; procedure, shortened: as §1
[4] = tested on: Candida albicans; test: Antifungal activity against Candida albicans 38247 strain; format: functional; procedure, shortened: as §1
[5] = tested on: Rattus norvegicus; test: % of the total radioactive dose of compound present in the 0-24 hour urine after a single 5 mg/kg dose administered intravenously in rats; format: ADME, organism-based; parameters: dose 5 mg/kg, route intravenous; conditions: in vivo, iv
Procedure, shortened: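 14C-benzylic-labelled compound mixed with unlabelled material, given once iv at 5 mg/kg (~15 μCi per rat) as a 5 mg/mL solution in ethanol/propylene glycol/saline (20:35:45). Urine and feces collected daily for 3 days from two rats. Duplicate urine aliquots counted by liquid scintillation with quench correction. Fecal homogenates oxidized to 14CO2 before counting.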

[6] = tested on: Rattus norvegicus; test: plasma concentration of total radio activity 30 minutes after intravenous administration in rats; format: ADME, organism-based; conditions: in vivo, 0.5 h
Procedure, shortened: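 Rats given a single 5 mg/kg iv dose of 14C-labelled compound (~15 μCi each) in ethanol/propylene glycol/saline (20:35:45). At 30 min, one male and two female rats were anesthetized with CO2 and bled by cardiac puncture. Plasma was separated from heparinized blood by centrifugation at 4 °C for 15 min. Duplicate aliquots were counted by liquid scintillation with quench correction.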

Row | SMILES | MIC [1] | MIC [2] | MIC [3] | MIC [4] | Excretion [5] | Plasma concentration [6]
1 | CCC(CC)N1Sc2ccccc2[S+]1[O-] (stereo not drawn) | 100 µg/mL (≈ 414 µM) | 100 µg/mL (≈ 414 µM) | 100 µg/mL (≈ 414 µM) | 50 µg/mL (≈ 207 µM) | – | –
2 | [O-][S+](c1ccccc1)N(Cc1ccccc1)Sc1ccccc1 (stereo not drawn) | > 100 µg/mL | > 100 µg/mL | > 100 µg/mL | 50 µg/mL (≈ 147 µM) | – | –
3 | [O-][S+]1c2ccccc2SN1Cc1c(F)cccc1F (stereo not drawn) | 1.56 µg/mL (≈ 5.25 µM) | 0.78 µg/mL (≈ 2.62 µM) | 0.78 µg/mL (≈ 2.62 µM) | 1.56 µg/mL (≈ 5.25 µM) | – | –
4 | [O-][S+]1c2ccccc2SN1Cc1ccc(F)c(F)c1 (stereo not drawn) | 1.56 µg/mL (≈ 5.25 µM) | 1.56 µg/mL (≈ 5.25 µM) | 1.56 µg/mL (≈ 5.25 µM) | 3.12 µg/mL (≈ 10.5 µM) | – | –
5 | [O-][S+]1c2ccc(F)cc2SN1Cc1ccccc1 (stereo not drawn) | 0.78 µg/mL (≈ 2.79 µM) | 0.78 µg/mL (≈ 2.79 µM) | 0.78 µg/mL (≈ 2.79 µM) | 1.56 µg/mL (≈ 5.58 µM) | – | –
6 | Cc1cccc2c1[S+]([O-])N(Cc1ccccc1)S2 (stereo not drawn) | 1.56 µg/mL (≈ 5.66 µM) | 0.78 µg/mL (≈ 2.83 µM) | 0.78 µg/mL (≈ 2.83 µM) | 1.56 µg/mL (≈ 5.66 µM) | – | –
7 | CC(C)(C)CCN1Sc2ccccc2[S+]1[O-] (stereo not drawn) | 1.56 µg/mL (≈ 6.11 µM) | 3.12 µg/mL (≈ 12.2 µM) | 1.56 µg/mL (≈ 6.11 µM) | – | – | –
8 | Cc1ccc(C)c2c1SN(Cc1ccccc1)[S+]2[O-] (stereo not drawn) | 3.12 µg/mL (≈ 10.8 µM) | 3.12 µg/mL (≈ 10.8 µM) | 1.56 µg/mL (≈ 5.39 µM) | 25 µg/mL (≈ 86.4 µM) | – | –
9 | CCCCCCCCCCCCCCCCN1Sc2ccccc2[S+]1[O-] (stereo not drawn) | > 100 µg/mL | > 100 µg/mL | > 100 µg/mL | > 100 µg/mL | – | –
10 | CCCCCCCC/C=C/CCCCCCCCN1Sc2ccccc2[S+]1[O-] (stereo not drawn) | > 100 µg/mL | 100 µg/mL (≈ 237 µM) | 100 µg/mL (≈ 237 µM) | > 100 µg/mL | – | –
11 | c1ccc(CN2Sc3ccccc3S2)cc1 | 12.5 µg/mL (≈ 50.9 µM) | 6.25 µg/mL (≈ 25.5 µM) | 6.25 µg/mL (≈ 25.5 µM) | 25 µg/mL (≈ 102 µM) | – | –
12 | [O-][S+]1c2ccccc2SN1Cc1ccccc1 (stereo not drawn) | – | – | – | – | 88% | 4.6 ug equiv ml-1
13 | [O-][S+]1c2ccccc2SN1c1ccc2c(c1)OCO2 (stereo not drawn) | 25 µg/mL (≈ 85.8 µM) | 25 µg/mL (≈ 85.8 µM) | 12.5 µg/mL (≈ 42.9 µM) | 25 µg/mL (≈ 85.8 µM) | – | –
14 | [O-][S+]1c2c(F)c(F)c(F)c(F)c2SN1Cc1ccccc1 (stereo not drawn) | 12.5 µg/mL (≈ 37.5 µM) | 6.25 µg/mL (≈ 18.8 µM) | 6.25 µg/mL (≈ 18.8 µM) | 12.5 µg/mL (≈ 37.5 µM) | – | –
